# Data from ChEMBL document CHEMBL3588853, “Synthesis, biological evaluation, and molecular docking studies of novel 1-benzene acyl-2-(1-methylindol-3-yl)-benzimidazole derivatives as potential tubulin polymerization inhibitors” (Eur J Med Chem, 2015).
# Columns and labels:
# A549 [1] = experiment: Induction of apoptosis in human A549 cells assessed as late apoptotic cells at 5 uM after 24 hrs by annexin V/PI double staining FACScalibur flow cytometry (reference value: 0.406 %); assay type: functional
# A549 [2] = experiment: Induction of apoptosis in human A549 cells assessed as viable cells at 5 uM after 24 hrs by annexin V/PI double staining FACScalibur flow cytometry (reference value: 99%); assay type: functional; conditions: A549, 24 h, read-out: Activity
# A549 [3] = experiment: Induction of cell cycle arrest in human A549 cells assessed as accumulation at S phase at 1 uM after 24 hrs by propidium iodide staining based flow cytometric analysis (reference value: 7.63%); assay type: functional
# A549 [4] = experiment: Induction of cell cycle arrest in human A549 cells assessed as accumulation at G2/M phase at 5 uM after 24 hrs by propidium iodide staining based flow cytometric analysis (reference value: 13.26%); assay type: functional
# Tubulin (Bos taurus) = Tubulin (Bos taurus) (UniProt Q6B856+Q862F3); conditions: at 5 µM
# A549 [5] = experiment: Induction of cell cycle arrest in human A549 cells assessed as accumulation at S phase at 2 uM after 24 hrs by propidium iodide staining based flow cytometric analysis (reference value: 7.63%); assay type: functional
# A549 [6] = experiment: Induction of cell cycle arrest in human A549 cells assessed as accumulation at SubG0 phase at 2 uM after 24 hrs by propidium iodide staining based flow cytometric analysis (reference value: 0%); assay type: functional
# A549 [7] = experiment: Induction of apoptosis in human A549 cells assessed as necrotic cells at 2 uM after 24 hrs by annexin V/PI double staining FACScalibur flow cytometry (reference value: 0.529%); assay type: functional
# A549 [8] = experiment: Induction of apoptosis in human A549 cells assessed as early apoptotic cells at 1 uM after 24 hrs by annexin V/PI double staining FACScalibur flow cytometry (reference value: 0.061%); assay type: functional
# A549 [9] = experiment: Induction of apoptosis in human A549 cells assessed as late apoptotic cells at 1 uM after 24 hrs by annexin V/PI double staining FACScalibur flow cytometry (reference value: 0.406 %); assay type: functional
# Tubulin = Tubulin (Bos taurus, UniProt Q6B856+Q862F3); experiment: Inhibition of bovine brain tubulin polymerization extent after 20 mins by turbidimetrically
# A549 [10] = experiment: Induction of apoptosis in human A549 cells assessed as early apoptotic cells at 2 uM after 24 hrs by annexin V/PI double staining FACScalibur flow cytometry (reference value: 0.061%); assay type: functional
# A549 [11] = experiment: Growth inhibition of human A549 cells assessed as inhibition of cell proliferation after 24 hrs by MTT assay; assay type: functional; conditions: A549, 24 h
# How it was run: (§1)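 Cells seeded at (1–5) × 10^3 per well and grown 12 h at 37 °C. Compounds added at increasing concentrations in medium with 10% FBS for 24 h. MTT dye then added, followed by 3–4 h at 37 °C. Medium discarded, formazan dissolved in DMSO and plate read. GI50 calculated relative to DMSO-treated control wells.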
# HepG2 = experiment: Growth inhibition of human HepG2 cells assessed as inhibition of cell proliferation after 24 hrs by MTT assay; assay type: functional; conditions: HepG2, 24 h; how it was run: as §1
# A549 [12] = experiment: Induction of apoptosis in human A549 cells assessed as late apoptotic cells at 2 uM after 24 hrs by annexin V/PI double staining FACScalibur flow cytometry (reference value: 0.406 %); assay type: functional
# A549 [13] = experiment: Induction of cell cycle arrest in human A549 cells assessed as accumulation at G2/M phase at 1 uM after 24 hrs by propidium iodide staining based flow cytometric analysis (reference value: 13.26%); assay type: functional
# A549 [14] = experiment: Induction of cell cycle arrest in human A549 cells assessed as accumulation at SubG0 phase at 5 uM after 24 hrs by propidium iodide staining based flow cytometric analysis (reference value: 0%); assay type: functional
# A549 [15] = experiment: Induction of apoptosis in human A549 cells assessed as early apoptotic cells at 5 uM after 24 hrs by annexin V/PI double staining FACScalibur flow cytometry (reference value: 0.061%); assay type: functional
# A549 [16] = experiment: Induction of cell cycle arrest in human A549 cells assessed as accumulation at SubG0 phase at 1 uM after 24 hrs by propidium iodide staining based flow cytometric analysis (reference value: 0%); assay type: functional
# MCF7 = experiment: Growth inhibition of human MCF7 cells assessed as inhibition of cell proliferation after 24 hrs by MTT assay; assay type: functional; conditions: MCF7, 24 h; how it was run: as §1
# A549 [17] = experiment: Induction of cell cycle arrest in human A549 cells assessed as accumulation at G0/G1 phase at 2 uM after 24 hrs by propidium iodide staining based flow cytometric analysis (reference value: 79.11%); assay type: functional
# A549 [18] = experiment: Induction of apoptosis in human A549 cells assessed as viable cells at 1 uM after 24 hrs by annexin V/PI double staining FACScalibur flow cytometry (reference value: 99%); assay type: functional; conditions: A549, 24 h, read-out: Activity
# A549 [19] = experiment: Induction of cell cycle arrest in human A549 cells assessed as accumulation at S phase at 5 uM after 24 hrs by propidium iodide staining based flow cytometric analysis (reference value: 7.63%); assay type: functional
# A549 [20] = experiment: Induction of cell cycle arrest in human A549 cells assessed as accumulation at G0/G1 phase at 5 uM after 24 hrs by propidium iodide staining based flow cytometric analysis (reference value: 79.11%); assay type: functional
# A549 [21] = experiment: Induction of cell cycle arrest in human A549 cells assessed as accumulation at G0/G1 phase at 1 uM after 24 hrs by propidium iodide staining based flow cytometric analysis (reference value: 79.11%); assay type: functional
# A549 [22] = experiment: Induction of apoptosis in human A549 cells assessed as viable cells at 2 uM after 24 hrs by annexin V/PI double staining FACScalibur flow cytometry (reference value: 99%); assay type: functional; conditions: A549, 24 h, read-out: Activity
# A549 [23] = experiment: Induction of cell cycle arrest in human A549 cells assessed as accumulation at G2/M phase at 2 uM after 24 hrs by propidium iodide staining based flow cytometric analysis (reference value: 13.26%); assay type: functional
# A549 [24] = experiment: Induction of apoptosis in human A549 cells assessed as necrotic cells at 5 uM after 24 hrs by annexin V/PI double staining FACScalibur flow cytometry (reference value: 0.529%); assay type: functional
# A549 [25] = experiment: Induction of apoptosis in human A549 cells assessed as necrotic cells at 1 uM after 24 hrs by annexin V/PI double staining FACScalibur flow cytometry (reference value: 0.529%); assay type: functional
# Tubulin, sequence (Q6B856 whole entry): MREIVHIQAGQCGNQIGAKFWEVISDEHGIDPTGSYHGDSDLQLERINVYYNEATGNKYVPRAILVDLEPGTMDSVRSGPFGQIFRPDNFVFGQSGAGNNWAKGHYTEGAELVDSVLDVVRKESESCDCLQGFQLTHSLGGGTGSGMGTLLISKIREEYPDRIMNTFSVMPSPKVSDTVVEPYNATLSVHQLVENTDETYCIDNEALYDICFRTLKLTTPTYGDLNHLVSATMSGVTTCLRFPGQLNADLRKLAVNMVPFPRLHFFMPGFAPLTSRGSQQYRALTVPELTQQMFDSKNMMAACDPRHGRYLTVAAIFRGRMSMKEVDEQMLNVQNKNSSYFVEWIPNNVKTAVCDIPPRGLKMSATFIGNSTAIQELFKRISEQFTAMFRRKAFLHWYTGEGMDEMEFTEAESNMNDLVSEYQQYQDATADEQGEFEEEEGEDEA
# Tubulin, sequence (Q862F3 whole entry): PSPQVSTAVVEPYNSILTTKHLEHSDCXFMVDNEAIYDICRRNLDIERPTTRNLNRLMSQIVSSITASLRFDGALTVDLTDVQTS
smiles,measurement,setting,value
COc1ccc2c(c1)c(-c1nc3ccccc3n1C(=O)c1cc(OC)c(OC)c(OC)c1)cn2C,Activity,A549 [1],6.03%
same,viability at 5 µM,A549 [2],76.2%
same,Activity,A549 [3],12.51%
same,Activity,A549 [4],39.46%
same,inhibition,Tubulin (Bos taurus),96%
same,Activity,A549 [5],12.51%
same,Activity,A549 [6],0%
same,Activity,A549 [7],0.543%
same,Activity,A549 [8],14.8%
same,Activity,A549 [9],4.77%
same,IC50,Tubulin,1.5 µM
same,Activity,A549 [10],17%
same,GI50,A549 [11],2.4 µM
same,GI50,HepG2,3.8 µM
same,Activity,A549 [12],5.13%
same,Activity,A549 [13],27.23%
same,Activity,A549 [14],0%
same,Activity,A549 [15],17.2%
same,Activity,A549 [16],0%
same,GI50,MCF7,5.1 µM
same,Activity,A549 [17],57.42%
same,viability at 1 µM,A549 [18],79.8%
same,Activity,A549 [19],11.24%
same,Activity,A549 [20],49.3%
same,Activity,A549 [21],60.17%
same,viability at 2 µM,A549 [22],77.3%
same,Activity,A549 [23],33.21%
same,Activity,A549 [24],0.595%
same,Activity,A549 [25],0.59%
COc1cccc(C(=O)n2c(-c3cn(C)c4ccc(Br)cc34)nc3ccccc32)c1,inhibition,Tubulin (Bos taurus),78%
same,IC50,Tubulin,5.7 µM
same,GI50,A549 [11],10.8 µM
same,GI50,HepG2,17.8 µM
same,GI50,MCF7,18.2 µM
COc1ccccc1C(=O)n1c(-c2cn(C)c3ccccc23)nc2ccccc21,inhibition,Tubulin (Bos taurus),70%
same,IC50,Tubulin,15.9 µM
same,GI50,A549 [11],12.3 µM
same,GI50,HepG2,31.8 µM
same,GI50,MCF7,32.1 µM
COc1ccc2c(c1)c(-c1nc3ccccc3n1C(=O)c1ccccc1OC)cn2C,inhibition,Tubulin (Bos taurus),73%
same,IC50,Tubulin,8.4 µM
same,GI50,A549 [11],11.9 µM
same,GI50,HepG2,23.6 µM
same,GI50,MCF7,23.9 µM
COc1ccc2c(c1)c(-c1nc3ccccc3n1C(=O)c1ccc(OC)c(OC)c1)cn2C,inhibition,Tubulin (Bos taurus),94%
same,IC50,Tubulin,1.7 µM
same,GI50,A549 [11],2.7 µM
same,GI50,HepG2,5.1 µM
same,GI50,MCF7,6.3 µM
COc1cc(C(=O)n2c(-c3cn(C)c4ccccc34)nc3ccccc32)cc(OC)c1OC,inhibition,Tubulin (Bos taurus),95%
same,IC50,Tubulin,1.6 µM
same,GI50,A549 [11],2.6 µM
same,GI50,HepG2,4.3 µM
same,GI50,MCF7,5.4 µM
COc1ccc(C(=O)n2c(-c3cn(C)c4ccccc34)nc3ccccc32)cc1,inhibition,Tubulin (Bos taurus),80%
same,IC50,Tubulin,4.6 µM
same,GI50,A549 [11],10.4 µM
same,GI50,HepG2,15.2 µM
same,GI50,MCF7,16.3 µM
COc1ccccc1C(=O)n1c(-c2cn(C)c3ccc(Br)cc23)nc2ccccc21,inhibition,Tubulin (Bos taurus),68%
same,IC50,Tubulin,17.3 µM
same,GI50,A549 [11],12.8 µM
same,GI50,HepG2,34.6 µM
same,GI50,MCF7,36.2 µM
Cn1cc(-c2nc3ccccc3n2C(=O)c2ccccc2Br)c2ccccc21,inhibition,Tubulin (Bos taurus),50%
same,IC50,Tubulin,42.9 µM
same,GI50,A549 [11],43.2 µM
same,GI50,HepG2,68.2 µM
same,GI50,MCF7,70.1 µM
Cn1cc(-c2nc3ccccc3n2C(=O)c2ccccc2Br)c2cc(Br)ccc21,inhibition,Tubulin (Bos taurus),48%
same,IC50,Tubulin,45.6 µM
same,GI50,A549 [11],46.7 µM
same,GI50,HepG2,72.1 µM
same,GI50,MCF7,73.6 µM
COc1cccc(C(=O)n2c(-c3cn(C)c4ccccc34)nc3ccccc32)c1,inhibition,Tubulin (Bos taurus),81%
same,IC50,Tubulin,4.4 µM
same,GI50,A549 [11],10.2 µM
same,GI50,HepG2,13.6 µM
same,GI50,MCF7,15.7 µM
COc1cc(C(=O)n2c(-c3cn(C)c4ccc(Br)cc34)nc3ccccc32)cc(OC)c1OC,inhibition,Tubulin (Bos taurus),91%
same,IC50,Tubulin,2 µM
same,GI50,A549 [11],3 µM
same,GI50,HepG2,8.2 µM
same,GI50,MCF7,9.7 µM
Cn1cc(-c2nc3ccccc3n2C(=O)c2ccccc2)c2cc(Br)ccc21,inhibition,Tubulin (Bos taurus),60%
same,IC50,Tubulin,25.3 µM
same,GI50,A549 [11],23.1 µM
same,GI50,HepG2,48.1 µM
same,GI50,MCF7,50.3 µM
